≈ marks a conversion by molar mass, not a printed value.

What all share (format): functional
One experiment deals with Staphylococcus aureus. Description: Antimicrobial activity against Staphylococcus aureus ATCC 6538 after 24 hrs by dilution susceptibility assay. The settings on record: ATCC 6538, 24 h. The procedure, abridged: (§1)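 Broth microdilution MIC per CLSI recommendations, ATCC strains, 96-well format, no agitation; inoculum 2 × 10⁵ bacterial cells per well; incubated 24 h at 37 °C; MIC as average of 3 independent experiments.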

A further experiment has as its system Bacillus subtilis. Description: Antimicrobial activity against Bacillus subtilis ATCC 11229 after 24 hrs by dilution susceptibility assay. The settings on record: ATCC 11229, 24 h. The procedure, abridged: as §1
The test system of a further experiment is Escherichia coli. Description: Antimicrobial activity against Escherichia coli […] after 24 hrs by dilution susceptibility assay. The procedure, abridged:
as §1

As a reminder, the MIC is the lowest concentration that inhibits growth of the organism. For the compound `CCC(=O)/C=C(\O)c1ccccn1`, the minimum inhibitory concentration (MIC) was determined as 23.6 µg/mL (≈ 133 µM) in the experiment on Staphylococcus aureus, 211 µg/mL (≈ 1190 µM) against Bacillus subtilis and 195 µg/mL (≈ 1100 µM) against Escherichia coli.
For `CCC(=O)C(C)C(=O)c1ccccn1` (stereo unspecified) the same measures were 758 µg/mL (≈ 3960 µM), 786 µg/mL (≈ 4110 µM) and 391 µg/mL (≈ 2040 µM).
For `CC(=O)/C=C(\O)c1ccccn1` the same measures were 46.9 µg/mL (≈ 287 µM), 190 µg/mL (≈ 1160 µM) and 379 µg/mL (≈ 2320 µM).
For `O=C(/C=C(\O)c1cccnc1)c1ccccc1` the same measures were 95.1 µg/mL (≈ 422 µM), 94.6 µg/mL (≈ 420 µM) and 95.8 µg/mL (≈ 425 µM).
As to `CCCCC(=O)/C=C(\O)c1cccnc1`, the MIC stood at 95.5 µg/mL (≈ 465 µM) in the experiment with Staphylococcus aureus, 95.4 µg/mL (≈ 465 µM) with Bacillus subtilis and 95.4 µg/mL (≈ 465 µM) against Escherichia coli.
Turning to `CCCC(=O)/C=C(\O)c1ccccn1`, the MIC against Staphylococcus aureus came out at 192 µg/mL (≈ 1000 µM); in the experiment with Bacillus subtilis, 97.2 µg/mL (≈ 509 µM); against Escherichia coli it was 97.8 µg/mL (≈ 512 µM).
`CCCCC(=O)/C=C(\O)c1ccccn1`: the values for the MIC against Staphylococcus aureus, against Bacillus subtilis and with Escherichia coli were 96.5 µg/mL (≈ 470 µM), 48.1 µg/mL (≈ 235 µM) and 47.7 µg/mL (≈ 232 µM), respectively.
In the same order, the values of `O=C(/C=C(\O)c1ccccn1)c1ccccc1` are 47.4 µg/mL (≈ 210 µM), 24.5 µg/mL (≈ 109 µM) and 24.1 µg/mL (≈ 107 µM).
For `CC(=O)/C=C(\O)c1cccnc1` the same measures were 392 µg/mL (≈ 2400 µM), 397 µg/mL (≈ 2430 µM) and 402 µg/mL (≈ 2460 µM).
In the same order, the values of `CC1(C)S[C@@H]2[C@H](NC(=O)[C@H](N)c3ccccc3)C(=O)N2[C@H]1C(=O)O` [AMPICILLIN] are 3.19 µg/mL (≈ 9.13 µM), 12.5 µg/mL (≈ 35.7 µM) and 6.99 µg/mL (≈ 20 µM).
In the case of `CCC(=O)/C=C(\O)c1cccnc1`, the minimal inhibitory concentration (MIC) with Staphylococcus aureus came out at 380 µg/mL (≈ 2150 µM); in the experiment with Bacillus subtilis it was 374 µg/mL (≈ 2110 µM); against Escherichia coli, 379 µg/mL (≈ 2140 µM).
Consider `CCCC(=O)/C=C(\O)c1cccnc1`, for which the MIC in the experiment on Staphylococcus aureus came out at 193 µg/mL (≈ 1010 µM); with Bacillus subtilis, 200 µg/mL (≈ 1050 µM); in the experiment with Escherichia coli, 94.1 µg/mL (≈ 492 µM).

These data come from ChEMBL document CHEMBL1152963, “Synthesis and antimicrobial activity of 4-hydroxy-4-(pyridyl)alk-3-en-2-ones” (2009).
